Values after ≈ are worked out from the molar mass of the structure shown. Active and inactive are the calls of the source. The calls are words filed in the database; no cut-off is given here. Positions of bridges follow the written chain, without caps; N, C: chain ends. Non-standard residues stand in square brackets, D forms with d. Residues, ends and D or L forms follow the SMILES beside them. *: point of attachment. X1 = CC[C@H](C)CCCCC(=O)*; Dab = NCC[C@H](N)C(=O)O
Key:
[1] = tested on: Staphylococcus aureus; test: Antibacterial activity against methicillin resistant Staphylococcus aureus assessed as inhibition of bacterial growth measured after 16 hrs by agar plate dilution method; format: functional
Summary of the method: (§1)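 Clinical MSSA and MRSA strains isolated from local hospitals; MIC determined by plate dilution; data from at least two independent experiments.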

[2] = Binding affinity to His6-tagged Escherichia coli FabF C163Q mutant expressed in Escherichia coli BL21 (DE3) assessed as binding constant measured after 200 sec by isothermal titration calorimetry
Summary of the method: (§2)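 Ligands were dissolved in PBS (10 mM, pH 7.4) and titrated into E. coli FabF(C163Q) in the same buffer. Protein was at 12 or 14 μM and ligand at 250 μM. Thermodynamic parameters (ΔH, ΔS, ΔG, Kd, n) were calculated from the heat of binding. Runs were done at least three times; one representative run was used.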

[3] = tested on: Escherichia coli; test: Binding affinity to His6-tagged Escherichia coli FabF C163Q mutant expressed in Escherichia coli BL21 (DE3) assessed as change in entropy measured after 200 sec by isothermal titration calorimetry; summary of the method: as §2
[4] = tested on: Enterococcus faecalis; test: Antibacterial activity against Enterococcus faecalis ATCC 29212 assessed as inhibition of bacterial growth measured after 16 hrs by agar plate dilution method; format: functional
[5] = tested on: Staphylococcus aureus; test: Antibacterial activity against Staphylococcus aureus ATCC 29213 assessed as inhibition of bacterial growth measured after 16 hrs by agar plate dilution method; format: functional
Summary of the method: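 MIC determined by plate dilution against the reference strain; values from at least two independent experiments.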

[6] = tested on: Staphylococcus aureus; test: Antibacterial activity against methicillin resistant Staphylococcus aureus assessed as inhibition of bacterial growth measured after 18 hrs in presence of 10% human serum by resazurin dye based broth dilution assay; format: functional
[7] = tested on: Staphylococcus aureus; test: Inhibition of Staphylococcus aureus FabH A81V/A111T mutant assessed as bacterial growth inhibition measured after 18 hrs by resazurin dye based broth dilution assay
Summary of the method: (§3)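 S. aureus strains carrying point mutations in the FabH active site; MIC determined by broth dilution; data from at least two independent experiments.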

[8] = tested on: Escherichia coli; test: Binding affinity to His6-tagged Escherichia coli FabF C163Q mutant expressed in Escherichia coli BL21 (DE3) assessed Gibbs free energy change measured after 200 sec by isothermal titration calorimetry; summary of the method: as §2
[9] = tested on: Escherichia coli; test: Binding affinity to His6-tagged Escherichia coli FabF C163Q mutant expressed in Escherichia coli BL21 (DE3) assessed as change in enthalpy measured after 200 sec by isothermal titration calorimetry; summary of the method: as §2
[10] = tested on: Escherichia coli; test: Antibacterial activity against Escherichia coli harboring delta tolC mutant assessed as inhibition of bacterial growth measured after 16 hrs by agar plate dilution method; format: functional
[11] = tested on: Staphylococcus aureus; test: Inhibition of Staphylococcus aureus FabH A81V mutant assessed as bacterial growth inhibition measured after 18 hrs by resazurin dye based broth dilution assay; summary of the method: as §3
[12] = tested on: Escherichia coli; test: Binding affinity to His6-tagged Escherichia coli FabF C163Q mutant expressed in Escherichia coli BL21 (DE3) assessed as stoichiometry ratio measured after 200 sec by isothermal titration calorimetry; summary of the method: as §2
[13] = tested on: Staphylococcus aureus; test: Antibacterial activity against methicillin sensitive Staphylococcus aureus assessed as inhibition of bacterial growth measured after 16 hrs by agar plate dilution method; format: functional; summary of the method: as §1
[14] = tested on: Escherichia coli; test: Binding affinity to His6-tagged Escherichia coli FabH expressed in Escherichia coli BL21 (DE3) assessed as decrease in melting temperature at 10 uM by SYPRO orange based differential scanning fluorimetry
Summary of the method: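 Purified E. coli FabH melting curves were recorded with and without ligand by thermal-shift fluorometry in 1.0 M Tris-HCl, pH 6.8, a buffer chosen from seven screened. ΔTm was taken from the Tm shift; n = 4.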

[15] = target: T1, 3-oxoacyl-[acyl-carrier-protein] synthase 2 (Staphylococcus aureus) (UniProt Q5TKS0); test: Binding affinity to His6-tagged Staphylococcus aureus FabF expressed in Escherichia coli BL21 (DE3) assessed as decrease in melting temperature at 10 uM by SYPRO orange based differential scanning fluorimetry
T1 sequence (whole entry): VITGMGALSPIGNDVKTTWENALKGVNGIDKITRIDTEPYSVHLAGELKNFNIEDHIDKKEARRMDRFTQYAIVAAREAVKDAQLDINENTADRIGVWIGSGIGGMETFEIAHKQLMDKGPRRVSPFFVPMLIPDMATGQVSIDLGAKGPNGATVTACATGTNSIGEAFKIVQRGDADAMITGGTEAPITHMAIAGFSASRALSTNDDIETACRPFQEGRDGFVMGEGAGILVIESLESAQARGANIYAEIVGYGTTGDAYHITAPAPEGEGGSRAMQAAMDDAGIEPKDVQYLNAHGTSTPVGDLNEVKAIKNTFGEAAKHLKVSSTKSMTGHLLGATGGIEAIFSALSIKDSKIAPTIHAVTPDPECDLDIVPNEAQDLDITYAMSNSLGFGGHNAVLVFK
Summary of the method: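 S. aureus FabF melting curves were measured by DSF in 20 mM HEPES, 180 mM NaCl, pH 7.5, a buffer selected by screening seven buffers. ΔTm was derived from the melting-temperature shift caused by ligand; n = 4.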

[16] = tested on: Staphylococcus aureus; test: Antibacterial activity against methicillin resistant Staphylococcus aureus infected in C57BL/6J mouse model of peritonitis assessed as mouse survival at 10 mg/kg, ip administered at 1 and 5 hrs post infection; format: functional, organism-based
Summary of the method: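 Female C57BL/6J mice infected intraperitoneally with 1.5–2.0 × 10^7 CFU MRSA in 5% w/v hog gastric mucin; n = 5 per group; intraperitoneal treatment at 10 mg/kg at 1 and 5 h post-infection; vancomycin 10 mg/kg as control; survival and kidney bacterial load recorded.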

[17] = tested on: Staphylococcus aureus; test: Antibacterial activity against methicillin resistant Staphylococcus aureus infected in C57BL/6J mouse model of peritonitis assessed as mouse survival when infected with 2.5x10^7 CFU bacteria at 10 mg/kg, ip administered at 1 and 5 hrs post infection; format: functional, organism-based
Summary of the method: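 Female C57BL/6J mice given a higher intraperitoneal MRSA inoculum of 2.5 × 10^7 CFU; intraperitoneal treatment at 1 and 5 h post-infection; survival recorded.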

Compound	MIC [1] [µg/mL]	MIC [5] [µg/mL]	MIC [7] [µg/mL]	MIC [10] [µg/mL]	MIC [11] [µg/mL]	MIC [13] [µg/mL]	Activity [14]	Activity [15]	other results
C[C@]12C[C@@]34C=CC(=O)[C@@](C)(CCC(=O)Nc5c(O)ccc(C(=O)O)c5O)[C@@H]3[C@H](C[C@@H]1C4)O2	1 (≈ 2.27 µM)	1 (≈ 2.27 µM)	> 32	32 (≈ 72.5 µM)	> 32	0.5 (≈ 1.13 µM)			Kd [2]: 17.3 nM; -TdeltaS [3]: -7.95 kcal/mol; MIC [4]: 2 µg/mL (≈ 4.53 µM); MIC [6]: 2 µg/mL; deltaG [8]: -10 kcal/mol; deltaH [9]: -2.06 kcal/mol; Ratio [12]: 1.16
C=C1C[C@]23C=C(SC4CCCCC4)C(=O)[C@@](C)(CCC(=O)Nc4c(O)ccc(C(=O)O)c4O)[C@@H]2C[C@H]1CC3	2 (≈ 3.71 µM)	2 (≈ 3.71 µM)				2 (≈ 3.71 µM)	Active	Active	Activity [16]: inactive
CC1(C)S[C@@H]2[C@H](NC(=O)[C@H](N)c3ccccc3)C(=O)N2[C@H]1C(=O)O			32 (≈ 91.6 µM)		16 (≈ 45.8 µM)				
CC[C@H](C)CCCCC(=O)N[C@@H](CCN)C(=O)N[C@H](C(=O)N[C@@H](CCN)C(=O)N[C@H]1CCNC(=O)[C@H]([C@@H](C)O)NC(=O)[C@H](CCN)NC(=O)[C@H](CCN)NC(=O)[C@H](CC(C)C)NC(=O)[C@@H](Cc2ccccc2)NC(=O)[C@H](CCN)NC1=O)[C@@H](C)O (X1-[Dab]T[Dab][Dab][Dab][dF]L[Dab][Dab]T; lactam 4-C)				4 (≈ 3.32 µM)					
C=C1C[C@]23C=C(Sc4ccoc4C)C(=O)[C@@](C)(CCC(=O)Nc4c(O)ccc(C(=O)O)c4O)[C@@H]2CC1CC3 (single isomer, unassigned)	1 (≈ 1.86 µM)	2 (≈ 3.72 µM)	8 (≈ 14.9 µM)	> 32	8 (≈ 14.9 µM)	1 (≈ 1.86 µM)	Active	Active	MIC [4]: 2 µg/mL (≈ 3.72 µM); MIC [6]: 16 µg/mL; Activity [17]: inactive
C=C1C[C@]23C=C(SCCC)C(=O)[C@@](C)(CCC(=O)Nc4c(O)ccc(C(=O)O)c4O)[C@@H]2CC1CC3 (single isomer, unassigned)	4 (≈ 8.01 µM)	8 (≈ 16 µM)				4 (≈ 8.01 µM)	Active	Active	
C=C1C[C@]23C=C(Sc4ccccn4)C(=O)[C@@](C)(CCC(=O)Nc4c(O)ccc(C(=O)O)c4O)[C@@H]2CC1CC3 (single isomer, unassigned)	2 (≈ 3.74 µM)	4 (≈ 7.48 µM)				2 (≈ 3.74 µM)	Active	Active	
C=C1C[C@]23C=C(Sc4ccc(I)cc4)C(=O)[C@@](C)(CCC(=O)Nc4c(O)ccc(C(=O)O)c4O)[C@@H]2CC1CC3 (single isomer, unassigned)	4 (≈ 6.06 µM)	8 (≈ 12.1 µM)				4 (≈ 6.06 µM)	Active	Active	
C=C1C[C@]23C=C(SC(C)(C)C)C(=O)[C@@](C)(CCC(=O)Nc4c(O)ccc(C(=O)O)c4O)[C@@H]2CC1CC3 (single isomer, unassigned)	8 (≈ 15.6 µM)	16 (≈ 31.1 µM)				8 (≈ 15.6 µM)	Active	Active	
